Calls of active or inactive are those of the source. The calls are words filed in the database; no cut-off is given here.
Key:
[1] = target: T1, Protein lin-28 homolog A (Mus musculus) (UniProt Q8K3Y3); test: (§1) Binding affinity to mouse N-terminal Halo-fused/biotin-labelled Lin28A expressed in Escherichia coli BL21(DE3) assessed as inhibition of protein interaction with pre-Let-7d microRNA measured after 1 hr by cat-ELCCA
T1 sequence (whole entry): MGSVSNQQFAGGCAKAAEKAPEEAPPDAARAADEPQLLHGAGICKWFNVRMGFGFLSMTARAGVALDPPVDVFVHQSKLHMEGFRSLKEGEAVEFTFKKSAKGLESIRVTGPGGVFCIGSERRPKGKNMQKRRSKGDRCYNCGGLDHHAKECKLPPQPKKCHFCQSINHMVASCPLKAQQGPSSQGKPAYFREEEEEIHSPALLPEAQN
Summary of the method: (§2)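 Biotinylated HaloTag-mLin28A (10 μL of 200 nM in storage buffer) immobilized on streptavidin plates overnight at 4 °C. TCO-pre-let-7d (200 nM in binding buffer) added with compound, 5% DMSO final, 1 h at 25 °C. Then mTet-HRP (750 nM) click for 1 h at 25 °C, washes, chemiluminescent read. CRCs were eight points, 3.3–120 μM.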

[2] = target: T2, Protein lin-28 homolog A (Mus musculus, UniProt Q8K3Y3); test: as §1; summary of the method: as §2
T2 sequence (Q8K3Y3 whole entry): T1 sequence (whole entry)

[3] = target: T1, Protein lin-28 homolog A (Mus musculus); test: Binding affinity to mouse N-terminal Halo-fused/biotin-labelled Lin28A expressed in Escherichia coli BL21(DE3) assessed as inhibition of protein interaction with pre-Let-7d microRNA by electrophoretic mobility shift assay
[4] = target: Endoribonuclease Dicer (Homo sapiens) (UniProt Q9UPY3); test: Binding affinity to dicer (unknown origin) assessed as inhibition of dicer-meditated pre-let-7d microRNA maturation at 100 uM by electrophoretic mobility shift assay
Summary of the method: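 Dicer-mediated pre-let-7d maturation tested with compound at 100 μM; samples run with and without Dicer; procedure cited to earlier work.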

[5] = target: T1, Protein lin-28 homolog A (Mus musculus); test: Binding affinity to mouse N-terminal Halo-fused/biotin-labelled Lin28A expressed in Escherichia coli BL21(DE3) assessed as inhibition of protein interaction with pre-Let-7a microRNA at 20 to 50 uM by electrophoretic mobility shift assay
[6] = target: T3, Protein lin-28 homolog B (Homo sapiens) (UniProt Q6ZN17); test: Binding affinity to human N-terminal Halo-fused/biotin-labelled Lin28B expressed in Escherichia coli BL21(DE3) assessed as inhibition of protein interaction with pre-Let-7d microRNA measured after 1 hr by cat-ELCCA
T3 sequence (whole entry): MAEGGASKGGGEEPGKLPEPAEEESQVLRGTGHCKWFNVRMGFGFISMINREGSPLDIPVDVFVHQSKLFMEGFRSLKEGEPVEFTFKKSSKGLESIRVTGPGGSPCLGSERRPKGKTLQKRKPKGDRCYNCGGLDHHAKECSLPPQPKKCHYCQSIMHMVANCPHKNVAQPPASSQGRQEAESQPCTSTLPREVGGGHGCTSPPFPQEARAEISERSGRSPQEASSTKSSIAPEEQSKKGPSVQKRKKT
Summary of the method: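 Human Lin28B, cloned from A549 cDNA as a HaloTag fusion, expressed in E. coli (IPTG 500 μM, overnight 37 °C), Ni-NTA purified, biotinylated with Biotin-PEG7-HaloTag ligand (10 equiv, overnight 4 °C), immobilized on streptavidin plates. TCO-labelled pre-let-7d plus compound in Tris binding buffer with ZnCl₂ and β-mercaptoethanol, 5% DMSO final, 25 °C 1 h. Bound RNA detected by mTet-HRP click chemistry and chemiluminescence. IC50 from curves.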

[7] = target: T1, Protein lin-28 homolog A (Mus musculus); test: Binding affinity to mouse N-terminal Halo-fused/biotin-labelled Lin28A expressed in Escherichia coli BL21(DE3) assessed as inhibition of protein interaction with microRNA at 20 to 50 uM by electrophoretic mobility shift assay
[8] = target: Eukaryotic translation initiation factor 4E/Eukaryotic translation initiation factor 4E-binding protein 1 (Homo sapiens) (UniProt P06730+Q13541); test: Inhibition of eIF4E-4E-BP1 (unknown origin) interaction at 100 uM by cat-ELCCA; type: protein assay
Summary of the method: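 Counter-screen: eIF4E–4E-BP1 interaction read by cat-ELCCA with compound at 100 μM; assay setup cited to earlier work.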

[9] = target: T1, Protein lin-28 homolog A (Mus musculus); test: Binding affinity to mouse N-terminal Halo-fused/biotin-labelled Lin28A expressed in Escherichia coli BL21(DE3) at 18.7 to 75 uM by surface plasmon resonance analysis
Summary of the method: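 SPR on BioCap chip with biotinylated HaloTag-Lin28A immobilized at 2,300 RU. Running buffer: 50 mM Tris pH 7.6, 150 mM NaCl, 1 mM β-ME, 5% glycerol, 0.05% Tween-20, 1 mM ZnCl₂, 5% DMSO. Analytes at 75, 37.5, 18.7 μM, injected 50 μL at 50 μL/min; regeneration between cycles.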

[10] = Binding affinity to synthetic biotinylated pre-let-7d microRNA at 6.25 to 100 uM by surface plasmon resonance analysis
Summary of the method: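 SPR with biotinylated pre-let-7d immobilized at 2,300 RU on BioCap chip. Analytes at 100, 50, 25, 12.5, 6.25 μM, injected 30 μL at 30 μL/min; regeneration between cycles.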

Endoribonuclease Dicer (Homo sapiens), sequence (Q9UPY3 whole entry): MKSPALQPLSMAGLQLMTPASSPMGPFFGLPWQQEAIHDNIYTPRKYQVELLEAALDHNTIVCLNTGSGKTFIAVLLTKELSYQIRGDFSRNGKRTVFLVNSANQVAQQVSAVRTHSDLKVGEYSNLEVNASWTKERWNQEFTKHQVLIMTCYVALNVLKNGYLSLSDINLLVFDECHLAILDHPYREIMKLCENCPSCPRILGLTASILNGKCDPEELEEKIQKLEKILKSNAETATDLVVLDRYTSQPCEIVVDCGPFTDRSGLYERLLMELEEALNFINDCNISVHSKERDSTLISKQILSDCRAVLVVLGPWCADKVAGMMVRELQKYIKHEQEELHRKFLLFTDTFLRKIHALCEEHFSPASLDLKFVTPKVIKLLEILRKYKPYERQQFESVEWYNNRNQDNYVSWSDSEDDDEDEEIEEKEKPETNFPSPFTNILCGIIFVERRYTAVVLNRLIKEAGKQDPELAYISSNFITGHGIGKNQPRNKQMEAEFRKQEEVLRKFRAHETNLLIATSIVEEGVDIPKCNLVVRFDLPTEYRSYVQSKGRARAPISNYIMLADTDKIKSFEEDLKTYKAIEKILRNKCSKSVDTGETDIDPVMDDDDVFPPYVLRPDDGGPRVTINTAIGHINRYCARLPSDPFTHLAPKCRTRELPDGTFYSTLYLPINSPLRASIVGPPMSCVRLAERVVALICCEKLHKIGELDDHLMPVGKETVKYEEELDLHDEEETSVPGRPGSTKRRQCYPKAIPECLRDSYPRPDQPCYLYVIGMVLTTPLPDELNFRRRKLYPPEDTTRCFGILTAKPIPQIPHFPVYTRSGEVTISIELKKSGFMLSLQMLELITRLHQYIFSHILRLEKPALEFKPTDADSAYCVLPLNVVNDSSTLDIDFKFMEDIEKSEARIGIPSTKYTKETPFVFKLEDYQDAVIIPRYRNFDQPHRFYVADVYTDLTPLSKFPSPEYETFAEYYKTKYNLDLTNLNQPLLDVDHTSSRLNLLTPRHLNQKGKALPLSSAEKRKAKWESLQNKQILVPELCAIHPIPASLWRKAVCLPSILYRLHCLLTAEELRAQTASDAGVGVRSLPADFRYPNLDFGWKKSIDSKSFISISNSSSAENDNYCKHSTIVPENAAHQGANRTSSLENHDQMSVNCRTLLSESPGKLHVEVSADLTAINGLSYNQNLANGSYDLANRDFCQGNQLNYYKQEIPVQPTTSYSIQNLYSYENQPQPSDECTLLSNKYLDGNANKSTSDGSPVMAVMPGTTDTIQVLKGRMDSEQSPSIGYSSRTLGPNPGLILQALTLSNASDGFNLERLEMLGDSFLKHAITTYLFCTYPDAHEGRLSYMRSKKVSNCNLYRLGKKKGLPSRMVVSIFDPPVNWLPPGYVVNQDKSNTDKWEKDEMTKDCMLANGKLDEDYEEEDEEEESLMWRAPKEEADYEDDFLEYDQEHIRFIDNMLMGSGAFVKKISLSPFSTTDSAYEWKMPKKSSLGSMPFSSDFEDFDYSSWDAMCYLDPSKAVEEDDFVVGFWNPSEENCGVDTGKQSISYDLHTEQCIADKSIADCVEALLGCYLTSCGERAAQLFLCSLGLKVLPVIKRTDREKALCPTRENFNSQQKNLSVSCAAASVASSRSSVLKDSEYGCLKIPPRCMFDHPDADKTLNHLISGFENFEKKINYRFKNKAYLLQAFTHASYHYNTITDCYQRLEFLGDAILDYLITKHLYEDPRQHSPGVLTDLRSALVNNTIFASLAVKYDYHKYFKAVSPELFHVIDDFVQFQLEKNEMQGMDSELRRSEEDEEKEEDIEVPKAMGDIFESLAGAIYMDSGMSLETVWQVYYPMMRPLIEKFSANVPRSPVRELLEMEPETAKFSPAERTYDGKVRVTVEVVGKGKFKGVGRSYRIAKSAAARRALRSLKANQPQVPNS
Eukaryotic translation initiation factor 4E/Eukaryotic translation initiation factor 4E-binding protein 1 (Homo sapiens), sequence (P06730 2-217 limits assumed): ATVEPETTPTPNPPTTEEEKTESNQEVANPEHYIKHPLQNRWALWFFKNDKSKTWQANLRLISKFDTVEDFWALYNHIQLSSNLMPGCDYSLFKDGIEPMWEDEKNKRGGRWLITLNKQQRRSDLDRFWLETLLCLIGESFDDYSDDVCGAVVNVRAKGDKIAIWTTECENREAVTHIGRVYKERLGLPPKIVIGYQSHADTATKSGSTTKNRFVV
Eukaryotic translation initiation factor 4E/Eukaryotic translation initiation factor 4E-binding protein 1 (Homo sapiens), sequence (Q13541 2-118 partner limits assumed): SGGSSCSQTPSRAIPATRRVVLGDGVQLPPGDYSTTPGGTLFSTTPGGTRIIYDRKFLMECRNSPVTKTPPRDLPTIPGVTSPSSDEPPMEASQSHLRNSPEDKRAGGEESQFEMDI

Compound	IC50 [2]	other results
O=S(=O)(Nc1cccc(NS(=O)(=O)c2ccccc2)c1)c1ccccc1	–	inhibition [1]: inactive
Cc1ccc(S(=O)(=O)Nc2ccc(C)cc2NS(=O)(=O)c2ccc(C)cc2)cc1	14.1 µM	–
Cc1ccc(S(=O)(=O)Nc2ccc(F)cc2NS(=O)(=O)c2ccc(C)c(Cl)c2)cc1Cl	3.7 µM	–
Cc1ccc(NS(=O)(=O)c2ccccc2)c(NS(=O)(=O)c2ccccc2)c1	28.8 µM	–
O=S(=O)(c1ccccc1)N1CCN(S(=O)(=O)c2ccccc2)c2ccccc21	–	inhibition [1]: inactive
O=S(=O)(Nc1ccccc1NS(=O)(=O)c1ccccc1)c1ccccc1	32.2 µM	–
Nc1ccccc1NS(=O)(=O)c1ccccc1	–	inhibition [1]: inactive
O=C(Nc1ccccc1NC(=O)c1ccccc1)c1ccccc1	–	inhibition [1]: inactive
CC(=O)Nc1ccc(S(=O)(=O)Nc2ccccc2NS(=O)(=O)c2ccc(NC(C)=O)cc2)cc1	62.5 µM	–
Cc1ccc(S(=O)(=O)Nc2ccccc2NS(=O)(=O)c2ccc(C)c(Cl)c2)cc1Cl	2.3 µM	–
Cc1ccc(S(=O)(=O)Nc2ccc(C)cc2NS(=O)(=O)c2cccc(C(F)(F)F)c2)cc1	10.4 µM	inhibition [3]: Active; inhibition [4]: inactive; inhibition [5]: Active; inhibition [6]: Active; inhibition [7]: Active
Cc1ccc(NS(=O)(=O)c2cccc(Cl)c2)c(NS(=O)(=O)c2cccc(Cl)c2)c1	4.3 µM	–
Cc1ccc(S(=O)(=O)Nc2ccc(F)cc2NS(=O)(=O)c2ccc(C)cc2)cc1	8.3 µM	inhibition [8]: inactive; inhibition [3]: Active; Activity [9]: Active; inhibition [4]: inactive; inhibition [5]: Active; inhibition [6]: Active; inhibition [7]: Active; Activity [10]: inactive
O=S(=O)(Nc1ccccc1NS(=O)(=O)c1cccc(Cl)c1)c1cccc(Cl)c1	5.7 µM	–

More lines, main results first:

IC50 [2]	Compound	other results
16.2 µM	Cc1ccc(NS(=O)(=O)c2ccc(F)cc2)c(NS(=O)(=O)c2ccc(F)cc2)c1	–
28.4 µM	Cc1ccc(NS(=O)(=O)c2ccc(Cl)cc2)c(NS(=O)(=O)c2ccc(Cl)cc2)c1	–
11.7 µM	Cc1ccc(S(=O)(=O)Nc2ccc(C)cc2NS(=O)(=O)c2ccc(F)cc2)cc1	–
27.3 µM	O=S(=O)(Nc1ccccc1NS(=O)(=O)c1ccc(Cl)cc1)c1ccc(F)cc1	–
17.2 µM	COc1ccc(S(=O)(=O)Nc2ccccc2NS(=O)(=O)c2ccc(F)cc2)cc1	–
16.7 µM	COc1ccc(S(=O)(=O)Nc2ccccc2NS(=O)(=O)c2ccc(OC)cc2)cc1	–
17.5 µM	O=S(=O)(Nc1ccccc1NS(=O)(=O)c1ccc(Br)cc1)c1ccc(Br)cc1	–
13.9 µM	O=S(=O)(Nc1ccccc1NS(=O)(=O)c1ccc(F)cc1)c1ccccc1	–
10.8 µM	O=S(=O)(Nc1ccccc1NS(=O)(=O)c1cccc(Cl)c1)c1ccc(F)cc1	–
16.2 µM	O=S(=O)(Nc1ccccc1NS(=O)(=O)c1cccc(Br)c1)c1ccc(F)cc1	–
27.5 µM	O=S(=O)(Nc1ccccc1NS(=O)(=O)c1ccc(Cl)cc1)c1ccc(Cl)cc1	–
28.3 µM	O=S(=O)(Nc1ccccc1NS(=O)(=O)c1ccc(F)cc1)c1ccc(F)cc1	–
